pIC50, pKi: −log10 of the molar value.
Legend:
Rattus norvegicus [1] = assay: Ex vivo SERT occupancy in Sprague-Dawley rat dorsal raphe at 10 mg/kg, po […] by autoradiography; format: functional
Rattus norvegicus [2] = assay: Ex vivo SERT occupancy in Sprague-Dawley rat superior coulliculus at 10 mg/kg, po […] by autoradiography; format: functional
Rattus norvegicus [3] = assay: Ex vivo SERT occupancy in Sprague-Dawley rat striatum at 10 mg/kg, po […] by autoradiography; format: functional
Rattus norvegicus [4] = assay: Ex vivo SERT occupancy in Sprague-Dawley rat cortex at 10 mg/kg, po after 1 hr by autoradiography; format: functional
Procedure, shortened: (§1)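 Oral dosing in rats. SERT occupancy was taken from [3H]citalopram binding to brain cortex prepared 1 h after administration.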

Rattus norvegicus [5] = assay: Ex vivo SERT occupancy in Sprague-Dawley rat cortex at 20 mg/kg, po after 1 hr by autoradiography; format: functional; procedure, shortened: as §1
Rattus norvegicus [6] = assay: Ex vivo SERT occupancy in Sprague-Dawley rat cortex at 3 mg/kg, po after 1 hr by autoradiography; format: functional; procedure, shortened: as §1
Rattus norvegicus [7] = assay: Ex vivo SERT occupancy in Sprague-Dawley rat cortex at 1 mg/kg, po after 1 hr by autoradiography; format: functional; procedure, shortened: as §1
Rattus norvegicus [8] = assay: Ex vivo SERT occupancy in Sprague-Dawley rat cortex at 0.3 mg/kg, po after 1 hr by autoradiography; format: functional; procedure, shortened: as §1
Rattus norvegicus [9] = assay: Ex vivo SERT occupancy in Sprague-Dawley rat cortex at 0.1 mg/kg, po after 1 hr by autoradiography; format: functional
Rattus norvegicus [10] = assay: Ex vivo SERT occupancy in Sprague-Dawley rat cortex at 0.03 mg/kg, po after 1 hr by autoradiography; format: functional; procedure, shortened: as §1
[11] = Ratio of drug level in brain to blood in rat; format: ADME, tissue-based
[12] = Half life in rat; format: ADME, organism-based; conditions: in vivo
[13] = Blood clearance in rat; format: ADME, organism-based
[14] = Volume of distribution in rat; format: ADME, organism-based; conditions: in vivo
[15] = Oral bioavailability in rat; format: ADME, organism-based; conditions: in vivo
[16] = target: Sodium-dependent dopamine transporter (Mus musculus, UniProt Q61327); assay: Displacement of [3H]WIN-35428 from DAT in mouse brain; format: tissue-based
[17] = target: Sodium-dependent noradrenaline transporter (Mus musculus, UniProt O55192); assay: Displacement of [3H]nisoxetine from NET in mouse brain; format: tissue-based
[18] = target: Sodium-dependent serotonin transporter (Mus musculus, UniProt Q60857); assay: Displacement of [3H]-citalopram from SERT in mouse cortex after 2 hrs by liquid scintillation counting
Sodium-dependent serotonin transporter (Mus musculus, UniProt Q60857), sequence (Q60857 whole entry): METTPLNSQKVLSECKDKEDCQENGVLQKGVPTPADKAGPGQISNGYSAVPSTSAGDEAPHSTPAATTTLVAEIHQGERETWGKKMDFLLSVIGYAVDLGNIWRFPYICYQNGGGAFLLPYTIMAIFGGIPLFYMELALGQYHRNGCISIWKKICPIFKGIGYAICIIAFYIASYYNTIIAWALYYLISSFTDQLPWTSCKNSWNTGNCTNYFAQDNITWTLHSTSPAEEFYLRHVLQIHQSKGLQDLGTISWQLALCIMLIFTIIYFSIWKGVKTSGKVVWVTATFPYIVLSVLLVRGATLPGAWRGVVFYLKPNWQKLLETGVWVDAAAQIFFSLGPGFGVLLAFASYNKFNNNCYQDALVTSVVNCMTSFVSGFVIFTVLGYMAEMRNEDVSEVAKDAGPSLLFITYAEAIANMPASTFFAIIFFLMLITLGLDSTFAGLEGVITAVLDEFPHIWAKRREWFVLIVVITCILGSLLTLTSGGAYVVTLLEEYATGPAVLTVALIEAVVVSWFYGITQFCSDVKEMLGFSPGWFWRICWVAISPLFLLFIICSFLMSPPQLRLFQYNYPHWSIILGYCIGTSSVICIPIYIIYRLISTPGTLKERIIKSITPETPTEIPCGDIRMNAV
Procedure, shortened: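 Mouse cortex membranes (7 μg protein/well) were incubated 2 h at room temperature with [³H]citalopram, added at 0.25 nM. Test compound came from a 100× DMSO solution. Nonspecific binding was defined with 10 μM fluoxetine (final). Bound ligand was collected by filtration on PEI-presoaked GF/B filters, washed with ice-cold 0.9% NaCl and scintillation counted. A four-parameter logistic fit gave pIC50, converted to pKi by Cheng-Prusoff.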

[19] = target: Sodium-dependent dopamine transporter (Rattus norvegicus, UniProt P23977); assay: Displacement of [3H]WIN-35428 from DAT in rat striatum after 2 hrs by liquid scintillation counting
[20] = target: Sodium-dependent serotonin transporter (Rattus norvegicus, UniProt P31652); assay: Displacement of [3H]-citalopram from SERT in rat cortex after 2 hrs by liquid scintillation counting
Sodium-dependent serotonin transporter (Rattus norvegicus, UniProt P31652), sequence (P31652 whole entry): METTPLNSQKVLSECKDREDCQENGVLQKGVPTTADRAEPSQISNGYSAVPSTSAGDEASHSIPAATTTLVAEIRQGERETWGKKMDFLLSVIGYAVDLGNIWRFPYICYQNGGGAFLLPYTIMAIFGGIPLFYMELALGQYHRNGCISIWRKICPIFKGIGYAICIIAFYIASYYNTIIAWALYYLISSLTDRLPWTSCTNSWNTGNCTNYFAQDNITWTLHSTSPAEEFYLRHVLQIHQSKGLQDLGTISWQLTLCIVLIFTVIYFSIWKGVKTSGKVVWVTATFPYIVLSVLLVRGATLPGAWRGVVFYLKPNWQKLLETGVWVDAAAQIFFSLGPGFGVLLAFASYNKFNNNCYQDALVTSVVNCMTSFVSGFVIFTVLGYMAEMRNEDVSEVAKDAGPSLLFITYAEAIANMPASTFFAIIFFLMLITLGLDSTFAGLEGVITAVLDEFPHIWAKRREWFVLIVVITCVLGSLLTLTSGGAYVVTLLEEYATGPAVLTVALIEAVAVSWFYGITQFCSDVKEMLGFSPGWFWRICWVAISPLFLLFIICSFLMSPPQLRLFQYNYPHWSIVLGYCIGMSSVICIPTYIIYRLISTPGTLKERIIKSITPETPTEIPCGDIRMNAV

[21] = target: T1, Sodium-dependent dopamine transporter (Homo sapiens, UniProt Q01959); assay: Inhibition of [3H]dopamine reuptake at human DAT expressed in pig LLCPK cells after 1 hr; format: cell-based
T1 sequence (Q01959 whole entry): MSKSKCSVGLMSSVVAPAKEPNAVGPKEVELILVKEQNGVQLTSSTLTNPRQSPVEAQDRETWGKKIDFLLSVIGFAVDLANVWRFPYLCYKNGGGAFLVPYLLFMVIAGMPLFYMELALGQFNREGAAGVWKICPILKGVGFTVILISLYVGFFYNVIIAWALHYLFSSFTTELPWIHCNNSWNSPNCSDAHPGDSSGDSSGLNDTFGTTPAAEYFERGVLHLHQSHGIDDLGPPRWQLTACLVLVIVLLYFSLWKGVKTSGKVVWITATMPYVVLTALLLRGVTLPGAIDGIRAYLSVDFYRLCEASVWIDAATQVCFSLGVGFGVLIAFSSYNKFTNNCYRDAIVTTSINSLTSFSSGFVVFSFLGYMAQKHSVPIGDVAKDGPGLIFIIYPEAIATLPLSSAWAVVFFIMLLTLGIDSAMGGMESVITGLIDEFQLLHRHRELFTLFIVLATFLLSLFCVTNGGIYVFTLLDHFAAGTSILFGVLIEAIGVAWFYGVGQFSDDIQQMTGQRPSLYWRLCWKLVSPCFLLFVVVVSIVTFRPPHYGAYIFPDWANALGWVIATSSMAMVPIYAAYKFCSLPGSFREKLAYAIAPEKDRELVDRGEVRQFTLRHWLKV
Procedure, shortened: (§2)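 Uptake SPA on stably transfected LLCPK cells with SPA beads (1.5 mg/mL SERT, NET; 2 mg/mL DAT) and 0.02% Pluronic F-127 in 20 mM HEPES, 145 mM NaCl, 5 mM KCl, pH 7.4. Cells/well: SERT 25 000, NET 50 000, DAT 75 000. Started by adding 35 nM [3H]serotonin, 45 nM [3H]noradrenalin or 75 nM [3H]dopamine (solutions added); 1 h, room temperature; four-parameter fit; n = 3.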

[22] = target: T2, Sodium-dependent noradrenaline transporter (Homo sapiens, UniProt P23975); assay: Inhibition of [3H]noradrenalin reuptake at human NET expressed in pig LLCPK cells after 1 hr; format: cell-based; procedure, shortened: as §2
T2 sequence (P23975 whole entry): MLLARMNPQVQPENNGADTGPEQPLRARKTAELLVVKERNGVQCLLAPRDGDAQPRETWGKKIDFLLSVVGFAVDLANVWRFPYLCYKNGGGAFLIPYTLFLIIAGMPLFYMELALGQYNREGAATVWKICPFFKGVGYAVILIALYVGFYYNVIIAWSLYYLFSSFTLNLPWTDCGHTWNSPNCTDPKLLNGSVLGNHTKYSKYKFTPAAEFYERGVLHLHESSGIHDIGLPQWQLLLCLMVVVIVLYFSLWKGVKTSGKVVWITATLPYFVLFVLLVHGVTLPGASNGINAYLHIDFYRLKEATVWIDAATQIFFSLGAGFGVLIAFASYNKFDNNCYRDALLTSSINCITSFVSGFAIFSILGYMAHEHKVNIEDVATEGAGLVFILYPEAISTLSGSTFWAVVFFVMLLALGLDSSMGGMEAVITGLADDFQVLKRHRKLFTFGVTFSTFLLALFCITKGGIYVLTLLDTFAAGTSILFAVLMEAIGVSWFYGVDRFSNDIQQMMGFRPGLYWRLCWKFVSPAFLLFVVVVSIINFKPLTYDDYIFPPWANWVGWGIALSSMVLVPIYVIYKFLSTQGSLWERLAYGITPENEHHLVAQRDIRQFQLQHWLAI

[23] = target: T3, Sodium-dependent serotonin transporter (Homo sapiens, UniProt P31645); assay: Inhibition of [3H]serotonin reuptake at human SERT expressed in pig LLCPK cells after 1 hr; format: cell-based; procedure, shortened: as §2
T3 sequence (P31645 whole entry): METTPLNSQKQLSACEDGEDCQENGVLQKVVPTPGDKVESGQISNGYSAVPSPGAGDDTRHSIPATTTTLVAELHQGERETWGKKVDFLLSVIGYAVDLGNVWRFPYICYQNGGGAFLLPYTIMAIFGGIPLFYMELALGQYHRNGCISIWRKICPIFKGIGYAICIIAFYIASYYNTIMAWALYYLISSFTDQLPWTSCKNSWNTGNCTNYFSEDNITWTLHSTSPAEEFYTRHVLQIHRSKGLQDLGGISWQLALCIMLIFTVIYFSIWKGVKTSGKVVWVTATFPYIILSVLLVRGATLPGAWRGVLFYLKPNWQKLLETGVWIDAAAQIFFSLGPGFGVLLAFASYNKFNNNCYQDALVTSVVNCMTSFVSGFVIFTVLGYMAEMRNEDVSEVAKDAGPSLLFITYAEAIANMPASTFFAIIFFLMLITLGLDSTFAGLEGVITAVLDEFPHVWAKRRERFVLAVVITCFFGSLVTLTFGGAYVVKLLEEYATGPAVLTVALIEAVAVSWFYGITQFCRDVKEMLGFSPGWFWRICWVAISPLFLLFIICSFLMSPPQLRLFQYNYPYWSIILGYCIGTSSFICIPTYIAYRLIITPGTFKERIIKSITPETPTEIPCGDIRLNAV

[24] = target: T1, Sodium-dependent dopamine transporter; assay: Displacement of [3H]WIN-35428 from human recombinant DAT by SPA
Procedure, shortened: (§3)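 SPA binding on BacMam-expressed human transporter membranes (SERT 6, NET 40, DAT 20 μg/mL) with SPA beads (1 mg/mL SERT; 2 mg/mL NET, DAT), 0.02% Pluronic F-127. Radioligands: 3 nM [3H]citalopram (SERT), 10 nM [3H]nisoxetine (NET), 10 nM [3H]WIN-35,428 (DAT). Buffer 20 mM HEPES, 145 mM NaCl, 5 mM KCl, pH 7.4; overnight, room temperature; imager read; four-parameter fit, Cheng-Prusoff pKi.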

[25] = target: T2, Sodium-dependent noradrenaline transporter; assay: Displacement of [3H]nisoxetine from human recombinant NET by SPA; procedure, shortened: as §3
[26] = target: T3, Sodium-dependent serotonin transporter; assay: Displacement of [3H]citalopram from human recombinant SERT by SPA; procedure, shortened: as §3
Cytochrome P450 3A4 = Cytochrome P450 3A4 (Homo sapiens, UniProt P08684); assay: Inhibition of human CYP3A4 after 10 mins; format: ADME
Procedure, shortened: (§4)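 Recombinant human CYP bactosomes (0.1 mg/mL) were pre-incubated 10 min at 37 °C in 50 mM phosphate pH 7.4 with compound (0.1–10 μM) and a fluorogenic substrate. Substrates: ethoxyresorufin 0.5 μM (1A2), FCA 50 μM (2C9), BMC 10 μM (2C19), MMC 10 μM (2D6), DEF 1 μM or 7-BQ 25 μM (3A4). Adding an NADPH-regenerating system started the reaction, and metabolite fluorescence was read over 10 min. The IC50 came from rate as percent of control; miconazole served as positive control, with triplicates.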

Cytochrome P450 2D6 = Cytochrome P450 2D6 (Homo sapiens, UniProt P10635); assay: Inhibition of human CYP2D6 after 10 mins; format: ADME; procedure, shortened: as §4
Cytochrome P450 2D6, sequence (P10635 whole entry): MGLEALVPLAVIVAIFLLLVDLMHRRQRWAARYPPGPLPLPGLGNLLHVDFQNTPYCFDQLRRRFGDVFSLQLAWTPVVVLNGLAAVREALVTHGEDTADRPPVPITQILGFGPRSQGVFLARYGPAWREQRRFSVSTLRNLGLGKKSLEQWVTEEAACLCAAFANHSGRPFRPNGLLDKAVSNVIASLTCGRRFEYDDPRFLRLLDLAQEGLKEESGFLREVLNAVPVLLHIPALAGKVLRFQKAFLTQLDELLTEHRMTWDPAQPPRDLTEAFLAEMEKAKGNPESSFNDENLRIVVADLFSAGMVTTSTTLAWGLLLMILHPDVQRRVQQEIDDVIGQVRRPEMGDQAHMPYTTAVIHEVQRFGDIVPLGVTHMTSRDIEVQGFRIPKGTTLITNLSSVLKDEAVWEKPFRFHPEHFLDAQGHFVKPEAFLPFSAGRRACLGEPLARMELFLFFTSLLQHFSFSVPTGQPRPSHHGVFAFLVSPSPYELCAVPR

Cytochrome P450 2C19 = Cytochrome P450 2C19 (Homo sapiens, UniProt P33261); assay: Inhibition of human CYP2C19 after 10 mins; format: ADME; procedure, shortened: as §4
Cytochrome P450 2C19, sequence (P33261 whole entry): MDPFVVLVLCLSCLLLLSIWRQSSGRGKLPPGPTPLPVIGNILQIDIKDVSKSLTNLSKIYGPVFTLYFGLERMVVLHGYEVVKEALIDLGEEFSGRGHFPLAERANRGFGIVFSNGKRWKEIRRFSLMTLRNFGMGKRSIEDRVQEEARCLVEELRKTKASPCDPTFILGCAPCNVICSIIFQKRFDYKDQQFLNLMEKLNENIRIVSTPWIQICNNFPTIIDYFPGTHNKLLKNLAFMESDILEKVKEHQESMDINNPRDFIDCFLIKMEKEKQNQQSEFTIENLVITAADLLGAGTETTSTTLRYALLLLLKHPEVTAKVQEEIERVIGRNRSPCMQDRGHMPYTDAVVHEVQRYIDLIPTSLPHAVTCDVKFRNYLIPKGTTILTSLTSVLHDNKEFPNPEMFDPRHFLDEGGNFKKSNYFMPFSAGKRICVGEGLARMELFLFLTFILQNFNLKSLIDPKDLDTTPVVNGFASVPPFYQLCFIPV

Cytochrome P450 2C9 = Cytochrome P450 2C9 (Homo sapiens, UniProt P11712); assay: Inhibition of human CYP2C9 after 10 mins; format: ADME; procedure, shortened: as §4
Cytochrome P450 1A2 = target: T4, Cytochrome P450 1A2 (Homo sapiens, UniProt P05177); assay: Inhibition of human CYP1A2 after 10 mins; format: ADME; procedure, shortened: as §4
T4 sequence (P05177 whole entry): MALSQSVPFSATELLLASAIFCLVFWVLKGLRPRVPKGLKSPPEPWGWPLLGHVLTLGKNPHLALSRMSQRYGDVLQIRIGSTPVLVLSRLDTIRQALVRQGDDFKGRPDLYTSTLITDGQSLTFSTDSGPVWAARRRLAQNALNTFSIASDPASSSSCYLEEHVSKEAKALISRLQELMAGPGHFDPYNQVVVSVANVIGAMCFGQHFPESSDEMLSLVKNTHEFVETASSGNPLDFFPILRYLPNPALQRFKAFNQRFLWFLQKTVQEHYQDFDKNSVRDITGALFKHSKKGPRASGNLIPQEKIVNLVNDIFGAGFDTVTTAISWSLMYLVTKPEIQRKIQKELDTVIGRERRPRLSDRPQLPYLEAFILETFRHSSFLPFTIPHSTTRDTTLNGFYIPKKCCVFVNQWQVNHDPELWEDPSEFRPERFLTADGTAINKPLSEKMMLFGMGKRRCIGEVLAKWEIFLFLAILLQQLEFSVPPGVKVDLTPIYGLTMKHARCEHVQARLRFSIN

[27] = target: T1, Sodium-dependent dopamine transporter; assay: Displacement of [N-methyl-3H]WIN-35428 from human recombinant DAT expressed in pig LLCPK cells after 2 hrs by liquid scintillation counting; format: cell-based
[28] = target: T2, Sodium-dependent noradrenaline transporter; assay: Displacement of [N-methyl-3H]nisoxetine from human recombinant NET expressed in pig LLCPK cells after 2 hrs by liquid scintillation counting; format: cell-based
Rattus norvegicus [29] = assay: Ex vivo SERT occupancy in Sprague-Dawley rat substantia nigra at 10 mg/kg, po […] by autoradiography; format: functional
[30] = target: T3, Sodium-dependent serotonin transporter; assay: Displacement of [N-methyl-3H]citalopram from human recombinant SERT expressed in pig LLCPK cells after 2 hrs by liquid scintillation counting; format: cell-based
Transporter = Transporter (Rattus norvegicus, UniProt Q63380); assay: Displacement of [3H]nisoxetine from NET in rat hippocampus after 2 hrs by liquid scintillation counting; format: tissue-based
Transporter, sequence (Q63380 whole entry): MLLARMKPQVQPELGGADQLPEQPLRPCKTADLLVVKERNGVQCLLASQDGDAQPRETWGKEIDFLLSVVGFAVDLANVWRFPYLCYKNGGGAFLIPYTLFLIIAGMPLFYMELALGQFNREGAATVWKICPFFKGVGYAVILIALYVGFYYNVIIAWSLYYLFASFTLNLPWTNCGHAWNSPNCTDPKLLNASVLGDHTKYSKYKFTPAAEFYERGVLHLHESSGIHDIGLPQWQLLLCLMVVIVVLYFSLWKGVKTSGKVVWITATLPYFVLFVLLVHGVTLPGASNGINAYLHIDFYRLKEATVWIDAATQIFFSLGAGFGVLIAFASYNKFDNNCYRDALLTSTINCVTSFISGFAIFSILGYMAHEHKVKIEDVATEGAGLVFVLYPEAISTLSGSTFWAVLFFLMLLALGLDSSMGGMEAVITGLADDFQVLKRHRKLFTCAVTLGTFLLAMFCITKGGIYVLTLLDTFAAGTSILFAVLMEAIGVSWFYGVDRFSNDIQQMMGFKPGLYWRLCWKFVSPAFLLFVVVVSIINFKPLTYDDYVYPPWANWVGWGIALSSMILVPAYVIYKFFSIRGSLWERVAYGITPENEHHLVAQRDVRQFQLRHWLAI
Procedure, shortened: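 Rat hippocampus membranes (40 μg protein/well), competition filtration binding run as for human recombinant NET: 1.5 nM [3H]nisoxetine, test compound added from 100x DMSO solution, 10 μM desipramine for nonspecific binding. Incubated for 2 h at room temperature, filtered on PEI-presoaked GF/B, and washed with ice-cold 0.9% NaCl. Read by scintillation counting; four-parameter logistic pIC50 converted to pKi by Cheng-Prusoff.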

Compound: COC[C@@]12CNCC[C@]1(c1ccc(Cl)c(Cl)c1)C2 (relative stereo; 17) [GSK1360707]
- Activity (Rattus norvegicus [1]): 87.92%
- Activity (Rattus norvegicus [2]): >=95%
- Activity (Rattus norvegicus [3]): >=95%
- Activity (Rattus norvegicus [4]): >=95%
- Activity (Rattus norvegicus [5]): 98.2%
- Activity (Rattus norvegicus [6]): 82.8%
- Activity (Rattus norvegicus [7]): 58.2%
- Activity (Rattus norvegicus [8]): 36.3%
- Activity (Rattus norvegicus [9]): 12.6%
- Activity (Rattus norvegicus [10]): 4.6%
- Kp [11]: 6.3
- half-life [12]: 1.7 h
- clearance [13]: 48 mL/min
- Vd [14]: 5.8 L/kg
- bioavailability [15]: 54%
- pKi [16]: 8.00
- pKi [17]: 8.80
- pKi [18]: 8.80
- pKi [19]: 8.00
- pKi [20]: 8.90
- pIC50 [21]: 8.70
- pIC50 [22]: 8.70
- pIC50 [23]: 8.40
- pKi [24]: 7.92
- pKi [25]: 7.92
- pKi [26]: 8.98
- pIC50 (Cytochrome P450 3A4): 5.00
- pIC50 (Cytochrome P450 2D6): 5.52
- pIC50 (Cytochrome P450 2C19): 5.00
- pIC50 (Cytochrome P450 2C9): 5.00
- pIC50 (Cytochrome P450 1A2): 5.00
- pKi [27]: 8.00
- pKi [28]: 8.10
- Activity (Rattus norvegicus [29]): >=95%
- pKi [30]: 9.20
- pKi (Transporter): 8.60
